# In ChEMBL document CHEMBL4261629 (Bioorg Med Chem, 2018):
# pIC50: −log10 of the molar value. Activity calls are given as the source filed them. The rule behind the calls is not given here.
# Legend:
# [1] = target: T1, Protein deacetylase HDAC6 (Homo sapiens, UniProt Q9UBN7); assay: Inhibition of recombinant human HDAC6 using fluorogenic HDAC substrate preincubated for 15 mins followed by substrate addition and measured after 30 mins by fluorescence analysis
# T1 sequence (Q9UBN7 whole entry): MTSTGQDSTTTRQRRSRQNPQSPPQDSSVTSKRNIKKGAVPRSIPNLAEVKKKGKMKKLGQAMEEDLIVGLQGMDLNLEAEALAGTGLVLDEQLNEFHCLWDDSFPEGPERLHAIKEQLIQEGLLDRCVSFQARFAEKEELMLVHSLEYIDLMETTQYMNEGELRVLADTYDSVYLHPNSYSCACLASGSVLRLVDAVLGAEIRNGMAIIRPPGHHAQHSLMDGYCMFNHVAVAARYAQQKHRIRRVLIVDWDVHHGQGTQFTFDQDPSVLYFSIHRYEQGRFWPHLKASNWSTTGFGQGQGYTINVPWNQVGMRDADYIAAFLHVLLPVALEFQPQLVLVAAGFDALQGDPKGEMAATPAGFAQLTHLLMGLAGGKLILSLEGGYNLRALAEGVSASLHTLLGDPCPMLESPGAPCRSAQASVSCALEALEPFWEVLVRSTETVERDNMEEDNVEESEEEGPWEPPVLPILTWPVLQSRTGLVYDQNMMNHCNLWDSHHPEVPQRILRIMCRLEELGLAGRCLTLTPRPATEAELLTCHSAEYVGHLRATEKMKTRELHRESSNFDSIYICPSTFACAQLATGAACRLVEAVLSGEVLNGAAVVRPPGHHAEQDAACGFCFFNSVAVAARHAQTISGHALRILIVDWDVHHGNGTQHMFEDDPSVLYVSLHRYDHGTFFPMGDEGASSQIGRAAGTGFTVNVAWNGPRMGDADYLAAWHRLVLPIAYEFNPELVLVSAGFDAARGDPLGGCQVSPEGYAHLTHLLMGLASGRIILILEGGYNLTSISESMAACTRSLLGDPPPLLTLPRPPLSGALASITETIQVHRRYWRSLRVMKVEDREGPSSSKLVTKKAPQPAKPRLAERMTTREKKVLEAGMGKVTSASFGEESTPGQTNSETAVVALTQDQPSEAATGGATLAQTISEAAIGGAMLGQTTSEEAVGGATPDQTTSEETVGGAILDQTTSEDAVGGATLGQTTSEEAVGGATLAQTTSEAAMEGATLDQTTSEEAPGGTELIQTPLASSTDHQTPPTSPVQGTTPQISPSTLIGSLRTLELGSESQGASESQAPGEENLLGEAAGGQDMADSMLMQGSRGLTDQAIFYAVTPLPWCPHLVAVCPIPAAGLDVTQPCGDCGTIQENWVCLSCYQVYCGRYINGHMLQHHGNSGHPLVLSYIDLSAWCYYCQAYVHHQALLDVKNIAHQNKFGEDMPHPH
# [2] = Antioxidant activity assessed as tert-butyl hydroperoxide radical scavenging at 10 uM measured within 180 mins; format: functional
# Summary of the method: (§1)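 Kinetic peroxide scavenging by GSH at 25 °C in 100 mM phosphate buffer, pH 7.5. Final conditions: EDTA 1 mM, GSH 0.25 mM, NADPH 0.50 mM, glutathione reductase 1.3 unit·mL-1, peroxide 0.20 mM (H2O2, t-BuOOH or Cum-OOH), catalyst 10 μM. Scavenging was followed over time, and maximal scavenging was derived. Mean ± SE, three independent experiments.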
# PC-12 [3] = assay: Neuroprotective activity against 6-OHDA-induced toxicity in rat PC12 cells assessed as increase in cell viability at 10 uM pretreated for 24 hrs followed by 6-OHDA challenge and measured after 12 hrs by MTT assay; format: functional, cell-based
# Summary of the method: (§2)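 Medium was replaced with fresh medium containing H2O2 (400 μM) or 6-OHDA (200 μM), and incubation continued 12 h. Viability was read by MTT assay. Mean ± SD, three independent experiments.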
# [4] = Antioxidant activity assessed as H2O2 radical scavenging at 10 uM measured within 180 mins; format: functional; summary of the method: as §1
# [5] = Antioxidant activity assessed as cumene hydroperoxide radical scavenging at 10 uM measured within 180 mins; format: functional; summary of the method: as §1
# PC-12 [6] = assay: Neuroprotective activity against H2O2-induced toxicity in rat PC12 cells assessed as cell viability at 10 uM pretreated for 24 hrs followed by H2O2 challenge and measured after 12 hrs by MTT assay relative to control; format: functional, cell-based; summary of the method: as §2
# PC-12 [7] = assay: Neuroprotective activity against 6-OHDA-induced toxicity in rat PC12 cells assessed as increase in cell viability at 5 uM pretreated for 24 hrs followed by 6-OHDA challenge and measured after 12 hrs by MTT assay; format: functional, cell-based; summary of the method: as §2
# PC-12 [8] = assay: Cytotoxicity against rat PC12 cells at 20 uM after 24 hrs by MTT assay; format: cell-based; conditions: pc-12, 24 h
# PC-12 [9] = assay: Antioxidant activity against H2O2-induced oxidative stress in rat PC12 cells assessed as decrease in ROS accumulation preincubated for 24 hrs followed by H2O2 challenge and measured after 12 hrs coincubated with tubastatin A by DCFH-DA dye-based fluorescence analysis; format: functional, cell-based
# Summary of the method: (§3)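 Intracellular ROS was detected by DCFH-DA staining, which esterases deacetylate and ROS oxidise to fluorescent dichlorofluorescein. Fluorescence was quantified on a microplate reader.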
# [10] = Antioxidant activity assessed as tert-butyl hydroperoxide radical scavenging at 10 uM up to 200 mins; format: functional; summary of the method: as §1
# PC-12 [11] = assay: Cytoprotective activity against H2O2-induced damage in rat PC12 cells assessed as decrease in ROS accumulation preincubated for 24 hrs followed by H2O2 challenge measured after 12 hrs by DCFH-DA dye-based inverted fluorescence microscopic analysis; format: functional, cell-based
# Summary of the method: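 PC12 cells were pretreated with compound (5 or 10 µM), then challenged with H2O2 and stained with DCFH-DA to show ROS. Fluorescence images were taken by inverted fluorescence microscopy.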
# PC-12 [12] = assay: Neuroprotective activity against H2O2-induced toxicity in rat PC12 cells assessed as cell viability at 5 uM pretreated for 24 hrs followed by H2O2 challenge and measured after 12 hrs by MTT assay relative to control; format: functional; conditions: read-out: Activity; summary of the method: as §2
# PC-12 [13] = assay: Antioxidant activity against H2O2-induced oxidative stress in rat PC12 cells assessed as decrease in ROS accumulation at 5 uM preincubated for 24 hrs followed by H2O2 challenge and measured after 12 hrs by DCFH-DA dye-based fluorescence analysis; format: functional, cell-based; summary of the method: as §3
# PC-12 [14] = assay: Cytoprotective activity against H2O2-induced damage in rat PC12 cells assessed as decrease in ROS accumulation preincubated for 24 hrs followed by H2O2 challenge measured after 12 hrs by DCFH-DA dye-based fluorescence analysis; format: functional, cell-based; summary of the method: as §3
# [15] = Antioxidant activity assessed as cumene hydroperoxide radical scavenging at 10 uM up to 200 mins; format: functional; summary of the method: as §1
# [16] = Antioxidant activity assessed as H2O2 radical scavenging at 10 uM up to 200 mins; format: functional; summary of the method: as §1
# Histone deacetylase 3 = Histone deacetylase 3 (Homo sapiens, UniProt O15379); assay: Inhibition of recombinant human HDAC3 using fluorogenic HDAC substrate after 30 mins by fluorescence analysis
# Chain of Histone deacetylase 3 (O15379 whole entry): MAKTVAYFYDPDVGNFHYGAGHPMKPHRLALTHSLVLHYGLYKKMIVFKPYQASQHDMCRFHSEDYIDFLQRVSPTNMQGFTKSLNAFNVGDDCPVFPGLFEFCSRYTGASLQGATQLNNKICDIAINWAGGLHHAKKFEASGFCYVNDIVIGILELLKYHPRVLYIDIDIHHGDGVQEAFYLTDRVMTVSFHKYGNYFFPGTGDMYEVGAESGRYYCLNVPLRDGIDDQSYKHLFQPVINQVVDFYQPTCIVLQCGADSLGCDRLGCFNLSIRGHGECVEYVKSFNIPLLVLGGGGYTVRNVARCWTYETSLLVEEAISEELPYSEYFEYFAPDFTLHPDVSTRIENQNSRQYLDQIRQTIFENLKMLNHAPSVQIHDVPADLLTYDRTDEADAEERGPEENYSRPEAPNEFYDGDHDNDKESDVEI
# [17] = target: T2, Histone deacetylase 6 (Rattus norvegicus) (UniProt Q99P97); assay: Inhibition of HDAC6 in rat PC12 cells assessed as increase in acetylated alpha-tubulin expression after 24 hrs by Western blot analysis; format: cell-based
# T2 sequence (whole entry): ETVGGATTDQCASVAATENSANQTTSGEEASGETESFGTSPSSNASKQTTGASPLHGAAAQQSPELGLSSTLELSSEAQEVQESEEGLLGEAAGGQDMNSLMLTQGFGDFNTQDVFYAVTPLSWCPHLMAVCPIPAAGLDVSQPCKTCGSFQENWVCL
# Summary of the method: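 Cellular HDAC6 inhibition: PC12 cells were incubated with compound at 0.01, 0.1, 1 and 10 μM. Acetylated α-tubulin and total α-tubulin were detected by Western blot, and their ratio was assessed.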
# PC-12 [18] = assay: Neuroprotective activity against 6-OHDA-induced toxicity in rat PC12 cells assessed as increase in cell viability at 5 to 10 uM pretreated for 24 hrs followed by 6-OHDA challenge and measured after 12 hrs coincubated with tubastatin A by MTT assay; format: functional, cell-based; summary of the method: as §2
# PC-12 [19] = assay: Antioxidant activity against H2O2-induced oxidative stress in rat PC12 cells assessed as decrease in ROS accumulation at 5 uM preincubated for 24 hrs followed by H2O2 challenge and measured after 12 hrs coincubated with tubastatin A by DCFH-DA dye-based fluorescence analysis; format: functional, cell-based; summary of the method: as §3
# PC-12 [20] = assay: Cytotoxicity against rat PC12 cells at 20 uM in presence of tubastantin A after 24 hrs by MTT assay; format: cell-based; conditions: pc-12, 24 h
# PC-12 [21] = assay: Neuroprotective activity against H2O2-induced toxicity in rat PC12 cells assessed as cell viability at 5 to 10 uM pretreated for 24 hrs followed by H2O2 challenge and measured after 12 hrs coincubated with tubastatin A by MTT assay relative to control; format: functional; summary of the method: as §2
# PC-12 [22] = assay: Cytotoxicity against rat PC12 cells at 20 uM in presence of ebselen after 24 hrs by MTT assay; format: cell-based; conditions: pc-12, 24 h
# Summary of the method: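 PC12 cells exposed for 24 h to compound at 10 or 20 µM, alone or combined with ebselen. Viability by MTT assay. Mean ± SD of three independent experiments.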
# PC-12 [23] = assay: Neuroprotective activity against H2O2-induced toxicity in rat PC12 cells assessed as cell viability at 5 to 10 uM pretreated for 24 hrs followed by H2O2 challenge and measured after 12 hrs coincubated with ebselen by MTT assay relative to control; format: functional
# Summary of the method: (§4)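 PC12 cells seeded at 1 × 10⁴ cells/well and grown 1 d, then pretreated 24 h with compound, alone or with ebselen. Medium replaced with fresh medium containing the insult (H2O2 400 µM or 6-OHDA 200 µM), incubated 12 h. Viability by MTT assay, relative to control. Mean ± SD of three independent experiments.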
# PC-12 [24] = assay: Antioxidant activity against H2O2-induced oxidative stress in rat PC12 cells assessed as decrease in ROS accumulation at 5 uM preincubated for 24 hrs followed by H2O2 challenge and measured after 12 hrs coincubated with ebselen by DCFH-DA dye-based fluorescence analysis; format: functional, cell-based
# Summary of the method: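 PC12 cells pretreated with compound (5 or 10 µM) alone or together with ebselen, then challenged with H2O2. Intracellular ROS detected by DCFH-DA staining, which is deacetylated in cells and oxidised by ROS to fluorescent dichlorofluorescein. Imaged by inverted fluorescence microscopy and quantified on a fluorescence microplate reader.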
# PC-12 [25] = assay: Neuroprotective activity against 6-OHDA-induced toxicity in rat PC12 cells assessed as increase in cell viability at 5 to 10 uM pretreated for 24 hrs followed by 6-OHDA challenge and measured after 12 hrs coincubated with ebselen by MTT assay; format: functional, cell-based; summary of the method: as §4
smiles,measurement,setting,value
O=C(NO)c1ccc(Cn2[se]c3ccc(C(F)(F)F)cc3c2=O)cc1,pIC50,[1],6.23
O=C(NO)c1ccc(Cn2[se]c3ccc(F)cc3c2=O)cc1,pIC50,[1],6.75
O=C(NO)c1cnc(N2CCC(n3[se]c4ccccc4c3=O)CC2)nc1,pIC50,[1],6.01
O=C(CCCOc1ccc(-n2[se]c3ccccc3c2=O)cc1)NO,pIC50,[1],6.04
O=C(NO)c1ccc(Cn2[se]c3ccc(O)cc3c2=O)cc1,Activity,[2],Active
same,Activity,PC-12 [3],Active
same,pIC50,[1],6.73
same,Activity,[4],Active
same,Activity,[5],Active
same,Activity,PC-12 [6],Active
same,Activity,PC-12 [7],Active
same,Activity,PC-12 [8],Non-Toxic
O=C(/C=C/c1ccc(-n2[se]c3ccccc3c2=O)cc1)NO,pIC50,[1],6.17
O=C(CCCCn1[se]c2ccccc2c1=O)NO,pIC50,[1],6.45
O=C(CCCCCOc1ccc(-n2[se]c3ccccc3c2=O)cc1)NO,pIC50,[1],6.29
O=C(CCCCCCOc1ccc(-n2[se]c3ccccc3c2=O)cc1)NO,pIC50,[1],6.74
O=C(CCCCCn1[se]c2ccccc2c1=O)NO,pIC50,[1],6.74
O=C(CCc1ccc(-n2[se]c3ccccc3c2=O)cc1)NO,pIC50,[1],5.94
O=C(NO)c1ccc(Cn2[se]c3ccccc3c2=O)cc1,Activity,PC-12 [9],Dose-dependent effect
same,Activity,[10],78%
same,Activity,PC-12 [3],Active
same,pIC50,[1],7.43
same,Activity,PC-12 [11],Active
same,viability at 5 µM,PC-12 [12],90%
same,Activity,PC-12 [13],Active
same,Activity,PC-12 [14],Active
same,Activity,[15],37%
same,Activity,PC-12 [7],Active
same,Activity,[16],62%
same,pIC50,Histone deacetylase 3,5.89
same,Activity,PC-12 [8],Non-Toxic
same,inhibition,[17],Dose-dependent effect
O=C(NO)c1ccc(-n2[se]c3ccccc3c2=O)cc1,pIC50,[1],5.71
O=c1c2ccccc2[se]n1-c1ccccc1 [EBSELEN],Activity,PC-12 [18],Active
same,Activity,PC-12 [9],Active
same,Activity,[10],71%
same,Activity,PC-12 [3],Active
same,pIC50,[1],4.94
same,Activity,PC-12 [11],Active
same,Activity,PC-12 [19],Active
same,Activity,PC-12 [20],Non-Toxic
same,Activity,PC-12 [21],90%
same,Activity,PC-12 [13],Active
same,Activity,PC-12 [14],Active
same,Activity,[15],29%
same,Activity,PC-12 [6],Active
same,Activity,PC-12 [7],Active
same,Activity,[16],51%
same,Activity,PC-12 [8],Non-Toxic
O=C(NO)c1cnc(N2CCC(Cn3[se]c4ccccc4c3=O)CC2)nc1,pIC50,[1],6.35
O=C(CCCCCCn1[se]c2ccccc2c1=O)NO,Activity,[10],41%
same,pIC50,[1],7.72
same,Activity,[15],25%
same,Activity,[16],41%
same,pIC50,Histone deacetylase 3,6.79
CN1CCc2c(c3ccccc3n2Cc2ccc(C(=O)NO)cc2)C1 [TUBASTATIN A],Activity,PC-12 [9],Dose-dependent effect
same,Activity,PC-12 [22],Non-Toxic
same,Activity,PC-12 [3],Active
same,Activity,PC-12 [11],Active
same,Activity,PC-12 [13],Active
same,Activity,PC-12 [14],Active
same,Activity,PC-12 [6],Active
same,Activity,PC-12 [23],90%
same,Activity,PC-12 [24],Active
same,Activity,PC-12 [7],Active
same,Activity,PC-12 [8],Non-Toxic
same,Activity,PC-12 [25],Active
CC(c1ccc(C(=O)NO)cc1)n1[se]c2ccccc2c1=O (racemic),pIC50,[1],6.06
